Compounds with a hit are over-represented: about 1.8% of the library has one in this group of screens.
NPY Y1 blocker – NPY-Y1 receptor antagonists, primary screen, cell-based; HEK293-CNG Y1 cells, membrane potential fluorescence; NPY at EC95, then isoproterenol; 200,000 compounds, 1% hits; inhibition, % at 3.6 µM;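 active = inhibition above the campaign mean inhibition of all tested compounds plus 3 SD, cut at about 20% in these data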
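Material: HEK293 Y1/CNG channel cell line; also added: NPY (25 nM), isoproterenol (1 µM), Ro 20-1724 (25 µM); doses: one concentration, 3.6 µM, in 0.4% DMSO; schedule: compound incubation 1 h at room temperature, readout 45 min post-stimulation; technique: membrane potential fluorescence; measure: fluorescence ratio normalized to % inhibition between controls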
NPY Y2 blocker – NPY-Y2 receptor antagonists, primary screen, cell-based. 140,000 compounds, 0.99% hits. inhibition, % at 2.7 µM. Neuropeptide Y receptor type 2 (Homo sapiens), P49146. NPY-Y2 expressing cells, antagonist mode; in the data active = inhibition above about 17%
Target sequence (P49146 whole entry, looked up): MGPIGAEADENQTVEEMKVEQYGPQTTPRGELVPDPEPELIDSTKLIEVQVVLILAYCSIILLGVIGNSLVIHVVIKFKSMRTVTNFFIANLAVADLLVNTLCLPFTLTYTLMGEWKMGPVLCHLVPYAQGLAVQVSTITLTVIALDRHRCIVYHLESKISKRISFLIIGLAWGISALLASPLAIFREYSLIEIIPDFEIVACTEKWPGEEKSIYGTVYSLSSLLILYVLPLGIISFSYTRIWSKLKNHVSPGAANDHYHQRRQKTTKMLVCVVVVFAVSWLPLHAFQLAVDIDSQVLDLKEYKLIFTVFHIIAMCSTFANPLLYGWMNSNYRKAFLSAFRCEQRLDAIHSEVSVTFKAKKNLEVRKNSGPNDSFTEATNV
NPY-Y2 PAM-ag – NPY-Y2 potentiators or agonists, primary screen, cell-based; 220,000 compounds, 0.45% hits; activation, % at 3.6 µM; Neuropeptide Y receptor type 2 (Homo sapiens), P49146; cells expressing NPY-Y2, potentiator/agonist read-out; in the data active = activation above about 27%;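 note: cells stimulated with NPY near EC25 plus isoproterenol at EC100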
NPY-Y1 PAM-ag – NPY-Y1 receptor potentiators or agonists, primary screen, cell-based | activation, % at 3.6 µM | Neuropeptide Y receptor type 1 (Homo sapiens), P25929 | NPY-Y1 expressing cells, potentiator/agonist activation | AID 1304, 2008 | 220,000 compounds, 0.37% hits; in the data active = activation above about 33%, passing the limit was not always enough;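 note: cells stimulated with NPY at EC10 then isoproterenol at EC100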
NPY-Y2 pot conf – NPY-Y2 potentiators or agonists, confirmation, cell-based | 450 compounds, 20% hits | shares compounds with NPY-Y2 PAM-ag | AID 1539, 2009 | activation, % at 3.6 µM | cell-based NPY-Y2 potentiator/agonist assay; in the data active = activation above about 33%
NPY-Y1 potentiator – NPY-Y1 potentiators or agonists, counter-screen for NPY-Y2 potentiator project, cell-based, fluorescence; shares compounds with NPY-Y2 PAM-ag; Y1 HEK293-CNG cells, membrane potential fluorescence; activation, % at 3.6 µM; 450 compounds, 20% hits; AID 1651, 2009; in the data active = activation above about 45%;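 note: cells stimulated with submaximal NPY then isoproterenol with phosphodiesterase inhibitor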
NPY-Y1 agonist 2 – NPY-Y1 direct agonists, selectivity assay for NPY-Y2 potentiator project, cell-based, fluorescence. shares compounds with NPY-Y2 PAM-ag. AID 1702, 2009. HEK293 Y1-CNGC, membrane potential fluorescence, agonism. 450 compounds, 37% hits. activation, % at 3.6 µM;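 active = activation above the mean of DMSO-only control wells plus 3 SD, cut at about 18% in these data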;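 note: cells stimulated with 1 µM isoproterenol plus the PDE inhibitor Ro 20-1724; Y1 agonists lower the membrane potential dye signal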
CNGC inhibitor – CNGC cAMP sensor activity inhibitors, counter-screen for NPY-Y2 potentiator project, cell-based, HEK293-CNG parental, membrane potential fluorescence; shares compounds with NPY-Y2 PAM-ag; isoproterenol cAMP; inhibition, % at 3.6 µM; 450 compounds, 32% hits;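 active = inhibition above the control-well mean plus 3 SD of those wells, cut at about 22% in these data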
NPY-Y2 ag 2 – NPY-Y2 direct agonists, counter-screen for NPY-Y2 potentiator project, cell-based, fluorescence; 450 compounds, 56% hits; activation, % at 3.6 µM; HEK293 Y2/CNGC cells, membrane potential fluorescence, agonist mode; shares compounds with NPY-Y2 PAM-ag;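 active = activation above the mean of solvent-only control wells plus 3 SD, cut at about 10% in these data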;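 note: cells stimulated by isoproterenol with no NPY added so direct agonism is tested; agonism lowers probe fluorescence through less cAMP and CNG channel opening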
Numbers stand for hits; . = inactive; / = no result shown.

SMILES	NPY Y1 blocker	NPY Y2 blocker	NPY-Y2 PAM-ag	NPY-Y1 PAM-ag	NPY-Y2 pot conf	NPY-Y1 potentiator	NPY-Y1 agonist 2	CNGC inhibitor	NPY-Y2 ag 2
O=C(NC(CSSCC(NC(=O)c1ccccc1)C(=O)O)C(=O)O)c1ccccc1 (stereo not given)	.	/	.	.	/	/	/	/	/
CCOc1ccc(/C(O)=C2/C(=O)C(=O)N(CC3CCCO3)C2c2cccs2)cc1 (stereo not given)	.	.	.	.	/	/	/	/	/
N=C(N)c1ccc(OCCCCCOc2ccc(C(=N)N)cc2)cc1	.	.	.	.	/	/	/	/	/
O=S(=O)([N-]c1nc2ccccc2nc1-n1cc[n+](Cc2ccccc2)c1)c1ccc(Br)cc1	/	/	.	.	/	/	/	/	/
CC(C)(C)n1nnnc1C(c1cccnc1)N1CCN(c2ccccc2)CC1 (stereo not given)	.	.	.	.	/	/	/	/	/
CC(=O)c1cccc(N=Nc2c(-c3ccccc3)[nH]n(-c3ccccc3)c2=O)c1	.	/	.	.	/	/	/	/	/
O=C(OCCNc1ccc(C(F)(F)F)cc1[N+](=O)[O-])c1cc2ccccc2oc1=O	/	/	.	.	/	/	/	/	/
N=c1c(-c2nc3ccccc3[nH]2)cc(C(=O)c2ccco2)nn1-c1ccccc1	.	.	38	.	83	108	80	73	80
CC(=O)c1ccc(OCC(O)CN2CCN(Cc3ccccc3)CC2)cc1 (stereo not given)	.	.	.	.	/	/	/	/	/
Cc1c(C(C)C)c(=O)n(-c2ccc(S(=O)(=O)NCc3ccccc3)cc2)n1C	.	/	35.1	.	.	.	.	.	.
O=S(=O)(c1cnc(Cl)c(Cl)c1)N1CCc2ccccc21	/	/	42	.	.	.	.	32	23
Cc1cccc(-n2c(N)cc(=O)nc2SCC(=O)Nc2cc(C)on2)c1	.	.	79	.	.	.	.	.	.
CN(C)C(=O)C1C2NC(=S)N(c3ccccc3)C1(C)Oc1ccccc12 (stereo not given)	.	/	.	.	/	/	/	/	/
C/C(N)=C(/C#N)C(=O)CSc1nn(-c2ccc(Cl)cc2)c(=S)s1	.	/	35	.	.	.	.	.	10.0
O=C(N/N=C/c1cccc2cccnc12)c1ccccc1O	/	/	38	.	.	.	.	.	12
O=C(Nc1ccc(OCC(F)(F)C(F)F)c(C(F)(F)F)c1)c1ccccc1O	.	.	61.3	.	.	.	.	.	.
O=C(NCc1cccc(Cl)c1)c1cc(COc2ccc3ncccc3c2)on1	.	/	36.9	.	.	.	.	.	.
O=C(c1c[nH]c2ccc(F)cc2c1=O)N1CCCCCC1	.	.	.	.	/	/	/	/	/
CCOC(=O)c1cc(-c2ccco2)nc2c1c(C)nn2CCC#N	.	.	.	.	/	/	/	/	/
CCOc1nc(N=C(N)N)nc2c(C)cccc12	.	.	38	.	.	.	.	.	.
CC(C)CCn1c(Cl)nc2c1c(=O)n(C)c(=O)n2C	.	.	.	.	/	/	/	/	/
O=C(COc1ccc2ccccc2c1)NCCNC(=O)COc1ccc2ccccc2c1	.	.	.	.	/	/	/	/	/
COc1ccc(Oc2ccc(/C=C/C(=O)c3ccc(O)cc3)cc2[N+](=O)[O-])cc1	.	.	37.7	.	.	.	23.4	.	11.2
CNC(=O)CCc1[nH]c2ccccc2c1Sc1ccccc1	.	.	26	.	.	.	.	.	23
O=C(O)c1ccc(Oc2c(C(F)(F)F)oc3cc(O)ccc3c2=O)cc1	.	/	39	.	.	.	.	.	.
COc1ccc(-c2n[nH]c(C)c2-c2cnn(-c3ccccc3)c2)c(O)c1C	.	.	.	.	/	/	/	/	/

Source: PubChem (The Scripps Research Institute Molecular Screening Center)
